12 compounds from ChEMBL document CHEMBL1131099, “Biologically active oligodeoxyribonucleotides. 5. 5'-End-substituted d(TGGGAG) possesses anti-human immunodeficiency virus type 1 activity by forming a G-quadruplex structure” (J Med Chem, 1998) can be followed below.

Assay [1] relates to MT4. Briefly: Cytotoxicity was measured against MT-4 cells using MTT assay. The format is functional. As to conditions: Homo sapiens. (Formazan colour is commonly taken as a measure of viable cells.)
Assay [2] deals with MT4. Briefly: In vitro inhibitory activity for cytopathicities induced by HIV-1III B against MT-4 cells. The format is functional, cell-based. To be noted: Homo sapiens. In a few lines: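 Exponentially growing MT-4 cells were pelleted (140g, 5 min), infected in a small volume of RPMI-1640 with 100 TCID50 HIV-1 IIIB for 1 h, washed, and plated at 2.5 × 10⁴ cells/well with serial oligonucleotide dilutions. Viability was read by MTT at day 6. IC50 was taken from dose-response curves, as the mean of duplicate or quadruplicate ± SD.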
In general terms: Protection from cytopathic effect is a common read-out in antiviral testing.

Regarding `Cc1cn([C@H]2C[C@H](OP(=O)(O)OC[C@H]3O[C@@H](n4cnc5c(=O)[nH]c(N)nc54)C[C@@H]3OP(=O)(O)OC[C@H]3O[C@@H](n4cnc5c(=O)[nH]c(N)nc54)C[C@@H]3OP(=O)(O)OC[C@H]3O[C@@H](n4cnc5c(=O)[nH]c(N)nc54)CC3OP(=O)(O)OC[C@H]3O[C@@H](n4cnc5c(N)ncnc54)C[C@@H]3OP(=O)(O)OC[C@H]3O[C@@H](n4cnc5c(=O)[nH]c(N)nc54)C[C@@H]3O[Si](c3ccccc3)(c3ccccc3)C(C)(C)C)[C@@H](CO[Si](c3ccccc3)(c3ccccc3)C(C)(C)C)O2)c(=O)[nH]c1=O` (some centres undefined), the 50% cytotoxic concentration (CC50) (commonly the concentration giving 50% cytotoxicity) in assay [1] is greater than 40000 nM. For the same compound, in assay [2], the concentration for half-maximal inhibition (IC50) (in general, the midpoint of a concentration-inhibition curve) is 6000 nM.

As to `Cc1cn([C@H]2C[C@H](OP(=O)(O)OC[C@H]3O[C@@H](n4cnc5c(=O)[nH]c(N)nc54)C[C@@H]3OP(=O)(O)OC[C@H]3O[C@@H](n4cnc5c(=O)[nH]c(N)nc54)C[C@@H]3OP(=O)(O)OC[C@H]3O[C@@H](n4cnc5c(=O)[nH]c(N)nc54)C[C@@H]3OP(=O)(O)OC[C@H]3O[C@@H](n4cnc5c(N)ncnc54)C[C@@H]3OP(=O)(O)OC[C@H]3O[C@@H](n4cnc5c(=O)[nH]c(N)nc54)C[C@@H]3O)[C@@H](COC3(c4ccccc4)c4ccccc4Oc4ccccc43)O2)c(=O)[nH]c1=O`, the CC50 in assay [1] was greater than 40000 nM. For the same compound, the half-inhibitory concentration (IC50) in assay [2] was 950 nM.

For `Cc1cn([C@H]2C[C@H](OP(=O)(O)OC[C@H]3O[C@@H](n4cnc5c(=O)[nH]c(N)nc54)C[C@@H]3OP(=O)(O)OC[C@H]3O[C@@H](n4cnc5c(=O)[nH]c(N)nc54)C[C@@H]3OP(=O)(O)OC[C@H]3O[C@@H](n4cnc5c(=O)[nH]c(N)nc54)C[C@@H]3OP(=O)(O)OC[C@H]3O[C@@H](n4cnc5c(N)ncnc54)C[C@@H]3OP(=O)(O)OC[C@H]3O[C@@H](n4cnc5c(=O)[nH]c(N)nc54)C[C@@H]3O)[C@@H](CO[Si](c3ccccc3)(c3ccccc3)C(C)(C)C)O2)c(=O)[nH]c1=O`, the half-maximal cytotoxic concentration (CC50) in assay [1] was greater than 40000 nM. This compound also yielded an IC50 in assay [2] of 880 nM.

On to `Cc1cn([C@H]2C[C@H](OP(=O)(O)OC[C@H]3O[C@@H](n4cc(C)c(=O)[nH]c4=O)C[C@@H]3OP(=O)(O)OC[C@H]3O[C@@H](n4cnc5c(O)nc(N)nc54)C[C@@H]3OP(=O)(O)OC[C@H]3O[C@@H](n4cnc5c(O)nc(N)nc54)C[C@@H]3OP(=O)(O)OC[C@H]3O[C@@H](n4cnc5c(O)nc(N)nc54)C[C@@H]3O)[C@@H](COCc3ccc(OCc4ccccc4)c(OCc4ccccc4)c3)O2)c(=O)[nH]c1=O`, for which the CC50 in assay [1] is 40000 nM. This compound also showed a concentration for half-maximal inhibition (IC50) in assay [2] greater than 40000 nM.

As for `Cc1cn([C@H]2C[C@H](OP(=O)(O)OC[C@H]3O[C@@H](n4cnc5c(O)nc(N)nc54)C[C@@H]3OP(=O)(O)OC[C@H]3O[C@@H](n4cnc5c(O)nc(N)nc54)C[C@@H]3O)[C@@H](COCc3ccc(OCc4ccccc4)c(OCc4ccccc4)c3)O2)c(=O)[nH]c1=O`, the CC50 in assay [1] was greater than 70000 nM. Further, in assay [2], the IC50 was greater than 70000 nM.

The compound `Cc1cn([C@H]2C[C@H](OP(=O)(O)OC[C@H]3O[C@@H](n4cc(C)c(=O)[nH]c4=O)C[C@@H]3OP(=O)(O)OC[C@H]3O[C@@H](n4cnc5c(=O)[nH]c(N)nc54)C[C@@H]3OP(=O)(O)OC[C@H]3O[C@@H](n4cnc5c(=O)[nH]c(N)nc54)C[C@@H]3OP(=O)(O)OC[C@H]3O[C@@H](n4cnc5c(=O)[nH]c(N)nc54)C[C@@H]3OP(=O)(O)OC[C@H]3O[C@@H](n4cnc5c(=O)[nH]c(N)nc54)C[C@@H]3O)[C@@H](COCc3ccc(OCc4ccccc4)c(OCc4ccccc4)c3)O2)c(=O)[nH]c1=O` showed a 50% cytotoxic concentration (CC50) in assay [1] greater than 40000 nM. The compound further registered an IC50 in assay [2] of 560 nM.

For the compound `Cc1cn([C@H]2C[C@H](OP(=O)(O)OC[C@H]3O[C@@H](n4cnc5c(=O)[nH]c(N)nc54)C[C@@H]3OP(=O)(O)OC[C@H]3O[C@@H](n4cnc5c(=O)[nH]c(N)nc54)C[C@@H]3OP(=O)(O)OC[C@H]3O[C@@H](n4cnc5c(=O)[nH]c(N)nc54)C[C@@H]3OP(=O)(O)OC[C@H]3O[C@@H](n4cnc5c(N)ncnc54)C[C@@H]3OP(=O)(O)OC[C@H]3O[C@@H](n4cnc5c(=O)[nH]c(N)nc54)C[C@@H]3O)[C@@H](COCc3ccc4ccccc4c3)O2)c(=O)[nH]c1=O`, in assay [1], the CC50 is greater than 40000 nM. The same compound yielded a half-maximal inhibitory concentration (IC50) in assay [2] of 2000 nM.

For the compound `Cc1cn([C@H]2C[C@H](OP(=O)(O)OC[C@H]3O[C@@H](n4cnc5c(=O)[nH]c(N)nc54)C[C@@H]3OP(=O)(O)OC[C@H]3O[C@@H](n4cnc5c(=O)[nH]c(N)nc54)C[C@@H]3OP(=O)(O)OC[C@H]3O[C@@H](n4cnc5c(=O)[nH]c(N)nc54)C[C@@H]3OP(=O)(O)OC[C@H]3O[C@@H](n4cnc5c(N)ncnc54)C[C@@H]3OP(=O)(O)OC[C@H]3O[C@@H](n4cnc5c(=O)[nH]c(N)nc54)C[C@@H]3O)[C@@H](COCc3ccc(-c4ccccc4)cc3)O2)c(=O)[nH]c1=O`, the CC50 in assay [1] was greater than 40000 nM. The compound further had an IC50 in assay [2] of 2800 nM.

Compound `Cc1cn([C@H]2C[C@H](OP(=O)(O)OC[C@H]3O[C@@H](n4cnc5c(=O)[nH]c(N)nc54)C[C@@H]3OP(=O)(O)OC[C@H]3O[C@@H](n4cnc5c(=O)[nH]c(N)nc54)C[C@@H]3OP(=O)(O)OC[C@H]3O[C@@H](n4cnc5c(=O)[nH]c(N)nc54)C[C@@H]3OP(=O)(O)OC[C@H]3O[C@@H](n4cnc5c(N)ncnc54)C[C@@H]3OP(=O)(O)OC[C@H]3O[C@@H](n4cnc5c(=O)[nH]c(N)nc54)C[C@@H]3O)[C@@H](COCc3ccc(OCc4ccccc4)cc3)O2)c(=O)[nH]c1=O` yielded a CC50 in assay [1] greater than 40000 nM. In assay [2], this compound gave an IC50 of 1900 nM.

Regarding `Cc1cn([C@H]2C[C@H](OP(=O)(O)OC[C@H]3O[C@@H](n4cnc5c(=O)[nH]c(N)nc54)C[C@@H]3OP(=O)(O)OC[C@H]3O[C@@H](n4cnc5c(=O)[nH]c(N)nc54)C[C@@H]3OP(=O)(O)OC[C@H]3O[C@@H](n4cnc5c(=O)[nH]c(N)nc54)C[C@@H]3OP(=O)(O)OC[C@H]3O[C@@H](n4cnc5c(N)ncnc54)C[C@@H]3OP(=O)(O)OC[C@H]3O[C@@H](n4cnc5c(=O)[nH]c(N)nc54)C[C@@H]3O)[C@@H](COC3(c4ccccc4)c4ccccc4-c4ccccc43)O2)c(=O)[nH]c1=O`, the CC50 in assay [1] is greater than 40000 nM. This compound had a half-maximal inhibitory concentration (IC50) in assay [2] of 1300 nM.

`Cc1cn([C@H]2C[C@H](OP(=O)(O)OC[C@H]3O[C@@H](n4cnc5c(=O)[nH]c(N)nc54)C[C@@H]3OP(=O)(O)OC[C@H]3O[C@@H](n4cnc5c(=O)[nH]c(N)nc54)C[C@@H]3OP(=O)(O)OC[C@H]3O[C@@H](n4cnc5c(=O)[nH]c(N)nc54)C[C@@H]3OP(=O)(O)OC[C@H]3O[C@@H](n4cnc5c(N)ncnc54)C[C@@H]3OP(=O)(O)OC[C@H]3O[C@@H](n4cnc5c(=O)[nH]c(N)nc54)C[C@@H]3O)[C@@H](COCc3cc(OCc4ccccc4)cc(OCc4ccccc4)c3)O2)c(=O)[nH]c1=O` showed a cytotoxic concentration (CC50) in assay [1] greater than 40000 nM. In addition, the half-inhibitory concentration (IC50) in assay [2] turned out to be 490 nM.

`Cc1cn([C@H]2C[C@H](OP(=O)(O)OC[C@H]3O[C@@H](n4cnc5c(=O)[nH]c(N)nc54)C[C@@H]3OP(=O)(O)OC[C@H]3O[C@@H](n4cnc5c(=O)[nH]c(N)nc54)C[C@@H]3OP(=O)(O)OC[C@H]3O[C@@H](n4cnc5c(=O)[nH]c(N)nc54)C[C@@H]3OP(=O)(O)OC[C@H]3O[C@@H](n4cnc5c(N)ncnc54)C[C@@H]3OP(=O)(O)OC[C@H]3O[C@@H](n4cnc5c(=O)[nH]c(N)nc54)C[C@@H]3O)[C@@H](COCc3ccc4ccc5cccc6ccc3c4c56)O2)c(=O)[nH]c1=O`: the CC50 in assay [1] is greater than 40000 nM. Further, it took 1800 nM to reach half-maximal inhibition in assay [2] (IC50).
